Data as given in article PMC2581794 (Bioorganic & medicinal chemistry, 2008).

Key:
[1] = biological target: Lck (Homo sapiens, UniProt P06239); assay: Photoaffinity-labeling; type: biochemical; settings: for photolabeling of Lck in the presence of an ATP-competitive inhibitor of Lck: Figure S2, competition with ATP-competitive Lck inhibitor; for photolabeling efficiency of Lck (in words): compared with compound 1
Procedure, shortened: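 Commercial Lck photolabelled with biotin-tagged benzophenone ligands at 0, 3, 9, 18, 36, 90 and 180 µM. Western blot on PVDF: after blocking, streptavidin-HRP (1:10,000 in 3% non-fat milk/TBS-T) and ECL-Plus chemiluminescence. Bands quantified with background subtracted as 0%; 100% = maximal band of reference photoligand at 180 µM. EC50 from sigmoidal fit of triplicates (n = 3), with 95% CI.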

[2] = Decomposition of free photoligands under UV light; type: physicochemical; settings: UV-A lamp λmax 350 nm, up to 30 min, HPLC
Procedure, shortened: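 Each probe at 30 µM in buffer was held on ice about 5 cm below six 15 W blacklight lamps (λmax 350 nm). Aliquots taken at 0, 10 and 30 min were analysed by RP-HPLC with UV detection at 280 nm. Intact probe concentration was estimated from chromatogram peak areas.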

Chain of Lck (P06239 whole entry): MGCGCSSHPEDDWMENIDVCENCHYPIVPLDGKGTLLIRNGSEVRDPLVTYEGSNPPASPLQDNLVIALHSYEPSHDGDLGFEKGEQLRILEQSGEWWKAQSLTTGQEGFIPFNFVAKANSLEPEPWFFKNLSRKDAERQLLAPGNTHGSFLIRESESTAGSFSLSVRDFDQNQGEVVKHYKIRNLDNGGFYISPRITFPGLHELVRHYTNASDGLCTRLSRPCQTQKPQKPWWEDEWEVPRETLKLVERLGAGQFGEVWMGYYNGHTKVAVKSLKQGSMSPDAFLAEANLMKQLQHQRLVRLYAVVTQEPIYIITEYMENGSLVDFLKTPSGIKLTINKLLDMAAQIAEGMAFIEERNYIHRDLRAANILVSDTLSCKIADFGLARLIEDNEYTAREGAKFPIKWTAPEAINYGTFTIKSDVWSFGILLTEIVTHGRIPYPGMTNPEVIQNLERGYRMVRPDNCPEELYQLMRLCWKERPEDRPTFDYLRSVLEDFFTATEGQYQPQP

In the case of Nc1ncnc2c1ncn2CC(=O)N(CCNC(=O)CNC(=O)[C@H](Cc1ccc(C(=O)c2ccccc2)cc1)NC(=O)CCCNC(=O)CCCC[C@@H]1SC[C@@H]2NC(=O)N[C@@H]21)CC(=O)NCC(=O)O [Compound 1], the “photolabeling of Lck in the presence of an ATP-competitive inhibitor of Lck” value [1] is reported as “completely blocked”.
With Nc1ncnc2c1ncn2CC(=O)N(CCNC(=O)[C@@H](CO)NC(=O)[C@H](Cc1ccc(C(=O)c2ccccc2)cc1)NC(=O)CCCNC(=O)CCCC[C@@H]1SC[C@@H]2NC(=O)N[C@@H]21)CC(=O)NCC(=O)O [Compound 2] the “photolabeling of Lck in the presence of an ATP-competitive inhibitor of Lck” value [1] was “completely blocked” and the “photolabeling efficiency of Lck (in words)” value [1] was “comparable to that of 1”.
In the case of Nc1ncnc2c1ncn2CC(=O)N(CCNC(=O)[C@@H](CCC(=O)O)NC(=O)[C@H](Cc1ccc(C(=O)c2ccccc2)cc1)NC(=O)CCCNC(=O)CCCC[C@@H]1SC[C@@H]2NC(=O)N[C@@H]21)CC(=O)NCC(=O)O [Compound 3], the “photolabeling of Lck in the presence of an ATP-competitive inhibitor of Lck” value [1] is reported as “completely blocked” and the “photolabeling efficiency of Lck (in words)” value [1] is reported as “comparable to that of 1”.
For Nc1ncnc2c1ncn2CC(=O)N(CCNC(=O)[C@H]1CCCN1C(=O)[C@H](Cc1ccc(C(=O)c2ccccc2)cc1)NC(=O)CCCNC(=O)CCCC[C@@H]1SC[C@@H]2NC(=O)N[C@@H]21)CC(=O)NCC(=O)O [Compound 4], the “decomposition of free ligand under UV (in words)” value [2] was “almost identical to that of 1”.
In the case of Nc1ncnc2c1ncn2CC(=O)N(CCNC(=O)CCCNC(=O)[C@H](Cc1ccc(C(=O)c2ccccc2)cc1)NC(=O)CCCNC(=O)CCCC[C@@H]1SC[C@@H]2NC(=O)N[C@@H]21)CC(=O)NCC(=O)O [Compound 6], the “photolabeling of Lck in the presence of an ATP-competitive inhibitor of Lck” value [1] is reported as “completely blocked”.
